In experiment [1] the target is Glutamate receptor ionotropic, AMPA (Rattus norvegicus, UniProt P19490+P19491+P19492+P19493). Kind of experiment: Affinity against Ionotropic glutamate receptor AMPA using [3H]AMPA in selective radioligand binding assay. It is filed as protein-complex assay. In a few lines:
(§1)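 Displacement of the ionotropic radioligands ([3H]CGS19755 for NMDA, [3H]AMPA for AMPA, [3H]kainate for kainate sites) in rat forebrain membranes in vitro. Compounds were tested up to 100 μM, with IC50 as the read-out.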

For experiment [2], the target named is Glutamate receptor ionotropic, kainate. In words: Affinity value against Ionotropic glutamate receptor kainate using [3H]-kainic acid in selective radioligand binding assay. The format is protein-complex assay. In a few lines:
as §1

A short description of experiment [3]: In vitro ability to displace [3H]glutamate binding to metabotropic glutamate receptors in rat forebrain membranes. It is filed as cell membranes, Membrane. In a few lines: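 Radioligand displacement of ACPD-sensitive [3H]glutamate binding to metabotropic glutamate receptors in rat forebrain membranes in vitro. IC50 is reported as mean ± error.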
The target of the next experiment is Glutamate NMDA receptor. In words: Affinity value against N-methyl-D-aspartate (NMDA) receptor using [3H]-CGS- 19755 in glutamate radioligand binding assay. It is filed as protein-complex assay. In a few lines:
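Displacement of the ionotropic radioligands ([3H]CGS19755 for NMDA, [3H]AMPA for AMPA, [3H]kainate for kainate sites) in rat forebrain membranes in vitro.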

Experiment [4] is filed under the species Rattus norvegicus. In words: Inhibition of forskolin-stim cAMP formation in cross-chopped slices of the adult rat cerebral cortex. It is filed as functional. For orientation: Cyclic AMP is a second messenger, typically raised through Gs and lowered through Gi signalling.
Experiment [5] is filed under the species Rattus norvegicus. Kind of experiment: Augmentation of AMPA-induced excitation after Microelectrophoretic application to intact rat spinal neuron. It is filed as functional. An outline of the steps:
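Female Wistar rats (200–230 g) under pentobarbitone Na (60 mg/kg ip initially, supplemented ip as needed) with lumbar laminectomy. A seven-barrel glass microelectrode in spinal gray matter recorded single-neuron firing during timed intermittent AMPA ejection (barrel 10 mM in 200 mM NaCl, pH 7.4). Agonists (barrel 25 mM in 175 mM NaCl, pH 7.4) were ejected in varied order across cells. Response reported as % increase over control, mean ± SEM.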

The species entered for experiment [6] is Rattus norvegicus. Kind of experiment: Stimulation of [3H]IP (tritiated inositol monophosphate) formation in cross-chopped slices of the neonata rat cerebral cortex. The format is functional.
For a further experiment, the system named is Mus musculus. In words: Dose dependent blocking of limbic seizures induced by compound 1 by systemically administrating intraperitoneally.

Structures are written as SMILES.

One may read the IC50 as the concentration that inhibits the measured activity by half. The low end stands for higher potency, the high end for lower potency.

On to `N[C@]1(C(=O)O)CN[C@H](C(=O)O)C1`, for which the IC50 (in experiment [1]; in experiment [2]; in experiment [3]; on Glutamate NMDA receptor) was over 100 µM each time.
In the case of `N[C@]1(C(=O)O)CN[C@@H](C(=O)O)C1`, the IC50 in experiment [1], in experiment [2] and in experiment [3] was over 100 µM each time.
For the compound `N[C@@]1(C(=O)O)CC[C@@H](C(=O)O)C1`, the EC50 in the experiment listed under Rattus norvegicus [4] turned out to be 8.17 µM; in the experiment filed under Rattus norvegicus [6], 27.7 µM. In the experiment filed under Rattus norvegicus [5], this compound displayed an Increase of 95%. For the same compound, the IC50 in experiment [1] was over 100 µM; in experiment [2], over 100 µM; in experiment [3] it was 10.3 µM; on Glutamate NMDA receptor, over 100 µM.
On to `N[C@@]1(C(=O)O)CN[C@@H](C(=O)O)C1`, for which the EC50 in the experiment filed under Rattus norvegicus [4] is 14.5 µM; in the experiment on Mus musculus, 271 mg/kg. The Increase in the experiment listed under Rattus norvegicus [5] is given as 52%. The IC50 is over 100 µM in experiment [1], over 100 µM in experiment [2], 6.49 µM in experiment [3] and over 100 µM at Glutamate NMDA receptor.
On to `N[C@@]1(C(=O)O)CN[C@H](C(=O)O)C1`, for which the IC50 in experiment [1] was over 100 µM; in experiment [2] it was over 100 µM; in experiment [3] it was over 100 µM; on Glutamate NMDA receptor, 23.7 µM.

Source of the values: ChEMBL document CHEMBL1129790 (J Med Chem, 1996).
